Experimental data published in PMC2956778 (Biochemical and biophysical research communications, 2010).
“Also recorded” adds a separate entry of the source. Read-outs that look alike come from different tables or passages of the source.

What was measured:
[1] = Membrane permeability assay; design: species or system rabbit
[2] = molecular target: Ca2+-saturated CaM bound to RyR1 (skeletal SR vesicles) (Homo sapiens, UniProt P0DP23); assay: [35S]CaM binding to skeletal SR vesicles; design: species or system rabbit; settings: for Effect on [35S]CaM binding to SR vesicles: LPC effect probably an artefact (also decreased nonspecific binding)
[3] = tested on: microsomes from bovine brain cerebrum
[4] = tested on: complex between CaM and the peptide representing the CaM-binding domain of RyR1; settings: cited from earlier work
[5] = molecular target: RyR1 (skeletal SR vesicles) (Oryctolagus cuniculus, UniProt P11716); assay: [3H]ryanodine binding to skeletal SR vesicles; design: species or system rabbit; settings: for Effect on [3H]ryanodine binding: 50 μM free Ca2+
purified RyR1 = purified RyR1 (Oryctolagus cuniculus, UniProt P11716); assay: Single channel recordings of purified RyR1 in planar lipid bilayers; assay type: biochemical, rabbit; settings: for Ac1 / Ac2 / Ao1 / Ao2 / Po / τc1 / τc2 (lifetime of the second closed state) / τo1 / τo2 / No. of events: +1 μM SPC; for No. of events: 2 min recordings; for Single channel open probability (Po), representative recording: after 1 μM SPC cis
Method in brief: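 Purified RyR1 from rabbit SR: CHAPS-solubilised, sucrose-gradient purified, reconstituted into phosphatidylcholine liposomes, fused cis into PE:PS:PC (5:3:2) n-decane bilayers. Symmetrical 0.25 M KCl, 20 mM K-HEPES pH 7.4, 22 μM free Ca²⁺ cis. Test compound added cis. For +CaM, 30 min room-temperature preincubation with 1 μM CaM, then 100 nM CaM cis. Recorded at ±35 mV, sampled 10 kHz, filtered 2 kHz, ≥2 min per condition. Dwell times fitted by maximum likelihood to exponential sums.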

[6] = tested on: microsomes from bovine brain cerebrum; assay: Ca2+ release from brain microsomes; settings: data not shown

Sequence of RyR1 (skeletal SR vesicles) (P11716 whole entry): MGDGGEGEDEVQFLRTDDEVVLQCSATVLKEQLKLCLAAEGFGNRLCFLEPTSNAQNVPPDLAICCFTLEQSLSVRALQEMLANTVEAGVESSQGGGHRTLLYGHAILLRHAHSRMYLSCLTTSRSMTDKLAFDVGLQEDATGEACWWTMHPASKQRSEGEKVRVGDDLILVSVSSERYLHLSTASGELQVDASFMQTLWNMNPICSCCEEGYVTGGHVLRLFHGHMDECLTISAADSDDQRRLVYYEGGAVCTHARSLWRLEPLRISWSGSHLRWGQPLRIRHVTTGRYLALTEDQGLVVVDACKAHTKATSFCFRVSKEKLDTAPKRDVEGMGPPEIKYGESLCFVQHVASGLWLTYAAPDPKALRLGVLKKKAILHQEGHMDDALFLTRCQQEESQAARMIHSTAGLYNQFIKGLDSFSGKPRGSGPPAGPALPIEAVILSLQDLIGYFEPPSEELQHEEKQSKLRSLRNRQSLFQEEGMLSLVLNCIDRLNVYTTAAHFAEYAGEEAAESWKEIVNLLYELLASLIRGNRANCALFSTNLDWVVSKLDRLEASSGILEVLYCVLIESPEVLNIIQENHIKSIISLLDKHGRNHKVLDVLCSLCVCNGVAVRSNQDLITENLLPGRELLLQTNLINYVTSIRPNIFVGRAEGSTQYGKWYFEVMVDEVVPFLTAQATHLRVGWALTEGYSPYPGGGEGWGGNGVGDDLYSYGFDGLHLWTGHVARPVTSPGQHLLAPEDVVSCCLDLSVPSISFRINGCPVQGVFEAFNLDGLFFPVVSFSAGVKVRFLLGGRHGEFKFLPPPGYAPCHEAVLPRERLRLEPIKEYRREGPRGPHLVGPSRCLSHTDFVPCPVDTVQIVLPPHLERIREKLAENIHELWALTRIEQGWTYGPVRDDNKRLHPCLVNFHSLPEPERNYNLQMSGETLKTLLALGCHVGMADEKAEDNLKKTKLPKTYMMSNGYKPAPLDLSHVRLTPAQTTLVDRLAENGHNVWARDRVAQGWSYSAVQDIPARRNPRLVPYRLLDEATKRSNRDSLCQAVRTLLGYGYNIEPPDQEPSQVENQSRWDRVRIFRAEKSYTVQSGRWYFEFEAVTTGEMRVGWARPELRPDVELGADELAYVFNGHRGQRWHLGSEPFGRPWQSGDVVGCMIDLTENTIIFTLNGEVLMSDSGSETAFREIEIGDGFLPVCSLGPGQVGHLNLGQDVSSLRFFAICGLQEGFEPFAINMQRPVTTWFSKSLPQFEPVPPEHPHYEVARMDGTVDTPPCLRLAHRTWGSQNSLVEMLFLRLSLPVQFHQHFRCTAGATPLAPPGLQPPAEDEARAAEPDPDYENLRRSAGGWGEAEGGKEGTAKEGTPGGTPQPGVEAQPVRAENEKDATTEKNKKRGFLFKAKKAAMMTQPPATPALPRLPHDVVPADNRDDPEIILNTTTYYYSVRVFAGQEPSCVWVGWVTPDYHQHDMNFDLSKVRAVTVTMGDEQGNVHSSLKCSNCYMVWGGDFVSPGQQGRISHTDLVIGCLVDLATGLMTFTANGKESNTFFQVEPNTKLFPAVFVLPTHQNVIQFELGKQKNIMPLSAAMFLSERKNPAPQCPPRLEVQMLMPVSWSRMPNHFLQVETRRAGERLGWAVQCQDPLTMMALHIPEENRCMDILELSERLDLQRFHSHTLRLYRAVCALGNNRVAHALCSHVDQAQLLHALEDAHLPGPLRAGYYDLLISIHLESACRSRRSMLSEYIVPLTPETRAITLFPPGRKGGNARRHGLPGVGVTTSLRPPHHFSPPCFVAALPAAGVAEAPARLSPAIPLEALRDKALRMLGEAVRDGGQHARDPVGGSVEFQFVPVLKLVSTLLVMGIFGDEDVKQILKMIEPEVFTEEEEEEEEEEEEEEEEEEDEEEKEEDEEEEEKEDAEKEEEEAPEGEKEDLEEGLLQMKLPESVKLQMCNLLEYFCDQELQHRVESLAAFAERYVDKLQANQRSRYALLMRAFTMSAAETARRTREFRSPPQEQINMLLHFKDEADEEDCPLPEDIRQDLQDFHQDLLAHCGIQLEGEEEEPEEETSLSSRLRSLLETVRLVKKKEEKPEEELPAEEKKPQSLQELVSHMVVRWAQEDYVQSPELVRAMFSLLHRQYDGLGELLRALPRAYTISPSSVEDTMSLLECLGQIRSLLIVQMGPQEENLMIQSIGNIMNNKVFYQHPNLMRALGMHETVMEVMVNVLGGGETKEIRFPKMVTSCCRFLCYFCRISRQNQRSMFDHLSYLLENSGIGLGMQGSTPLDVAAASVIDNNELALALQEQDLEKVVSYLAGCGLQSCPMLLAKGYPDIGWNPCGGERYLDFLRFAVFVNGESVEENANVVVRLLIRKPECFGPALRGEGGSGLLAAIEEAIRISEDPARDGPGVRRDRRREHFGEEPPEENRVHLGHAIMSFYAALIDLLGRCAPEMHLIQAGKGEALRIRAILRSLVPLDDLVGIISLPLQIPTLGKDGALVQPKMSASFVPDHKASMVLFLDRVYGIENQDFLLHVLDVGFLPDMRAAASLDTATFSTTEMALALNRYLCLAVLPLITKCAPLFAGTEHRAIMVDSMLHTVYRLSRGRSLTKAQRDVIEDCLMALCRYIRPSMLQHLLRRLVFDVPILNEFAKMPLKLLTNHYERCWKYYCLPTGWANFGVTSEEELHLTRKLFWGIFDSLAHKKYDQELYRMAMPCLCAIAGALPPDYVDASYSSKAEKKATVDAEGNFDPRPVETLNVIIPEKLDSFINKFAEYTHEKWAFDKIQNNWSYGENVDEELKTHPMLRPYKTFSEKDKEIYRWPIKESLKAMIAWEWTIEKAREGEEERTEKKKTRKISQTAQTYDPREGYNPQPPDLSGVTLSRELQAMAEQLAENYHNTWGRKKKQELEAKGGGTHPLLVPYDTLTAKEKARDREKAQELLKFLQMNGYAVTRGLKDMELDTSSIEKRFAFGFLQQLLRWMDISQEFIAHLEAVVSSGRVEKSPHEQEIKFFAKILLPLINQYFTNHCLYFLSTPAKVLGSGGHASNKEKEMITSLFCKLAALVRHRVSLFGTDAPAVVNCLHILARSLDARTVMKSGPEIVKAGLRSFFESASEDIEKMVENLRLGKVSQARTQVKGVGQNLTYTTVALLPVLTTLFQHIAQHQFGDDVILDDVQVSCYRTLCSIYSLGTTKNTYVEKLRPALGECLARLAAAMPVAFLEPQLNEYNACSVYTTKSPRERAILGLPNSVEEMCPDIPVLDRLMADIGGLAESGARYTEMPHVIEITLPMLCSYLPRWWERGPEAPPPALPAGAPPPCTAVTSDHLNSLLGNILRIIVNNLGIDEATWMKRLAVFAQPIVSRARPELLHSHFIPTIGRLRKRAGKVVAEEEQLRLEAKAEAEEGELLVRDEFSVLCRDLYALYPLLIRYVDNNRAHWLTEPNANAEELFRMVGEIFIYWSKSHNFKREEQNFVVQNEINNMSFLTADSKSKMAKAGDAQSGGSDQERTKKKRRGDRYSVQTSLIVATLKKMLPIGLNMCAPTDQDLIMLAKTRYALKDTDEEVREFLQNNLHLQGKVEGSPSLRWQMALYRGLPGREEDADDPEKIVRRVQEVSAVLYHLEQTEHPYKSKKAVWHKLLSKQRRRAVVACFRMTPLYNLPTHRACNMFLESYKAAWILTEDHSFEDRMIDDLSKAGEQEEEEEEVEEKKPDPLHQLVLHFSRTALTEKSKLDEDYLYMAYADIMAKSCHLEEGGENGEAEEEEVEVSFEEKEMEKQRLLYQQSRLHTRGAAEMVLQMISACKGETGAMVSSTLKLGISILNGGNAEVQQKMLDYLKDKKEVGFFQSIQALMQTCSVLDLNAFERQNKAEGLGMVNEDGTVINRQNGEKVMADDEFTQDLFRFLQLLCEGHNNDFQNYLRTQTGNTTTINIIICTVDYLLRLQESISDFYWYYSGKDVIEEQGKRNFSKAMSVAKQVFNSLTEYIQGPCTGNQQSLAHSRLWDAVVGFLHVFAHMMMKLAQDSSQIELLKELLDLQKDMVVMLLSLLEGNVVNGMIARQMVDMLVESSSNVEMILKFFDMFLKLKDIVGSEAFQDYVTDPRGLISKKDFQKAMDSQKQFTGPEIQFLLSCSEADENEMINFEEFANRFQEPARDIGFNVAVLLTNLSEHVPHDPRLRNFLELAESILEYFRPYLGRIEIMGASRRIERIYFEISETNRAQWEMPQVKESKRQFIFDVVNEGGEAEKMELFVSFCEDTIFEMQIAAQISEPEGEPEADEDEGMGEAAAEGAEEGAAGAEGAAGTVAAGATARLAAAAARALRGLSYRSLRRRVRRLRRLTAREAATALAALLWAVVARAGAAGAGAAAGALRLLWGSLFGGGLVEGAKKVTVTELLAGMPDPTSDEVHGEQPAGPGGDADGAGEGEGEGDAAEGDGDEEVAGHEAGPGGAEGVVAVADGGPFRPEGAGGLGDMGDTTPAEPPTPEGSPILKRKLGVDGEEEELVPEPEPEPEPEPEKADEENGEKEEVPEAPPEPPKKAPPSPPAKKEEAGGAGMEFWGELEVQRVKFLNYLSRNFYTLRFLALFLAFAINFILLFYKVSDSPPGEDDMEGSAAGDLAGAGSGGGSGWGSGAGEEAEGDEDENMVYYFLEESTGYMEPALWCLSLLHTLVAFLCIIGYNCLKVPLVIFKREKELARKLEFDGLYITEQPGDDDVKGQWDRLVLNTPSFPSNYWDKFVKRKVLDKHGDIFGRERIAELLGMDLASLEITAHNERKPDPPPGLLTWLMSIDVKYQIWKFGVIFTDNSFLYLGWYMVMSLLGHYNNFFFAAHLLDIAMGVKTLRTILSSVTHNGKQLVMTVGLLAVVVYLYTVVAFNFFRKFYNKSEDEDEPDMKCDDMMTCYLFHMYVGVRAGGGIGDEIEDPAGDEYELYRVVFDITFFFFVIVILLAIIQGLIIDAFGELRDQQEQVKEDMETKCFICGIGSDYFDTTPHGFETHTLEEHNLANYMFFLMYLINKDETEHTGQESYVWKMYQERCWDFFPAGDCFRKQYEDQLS
Sequence of purified RyR1 (P11716 whole entry, the tested form may be a part): as the sequence (P11716 whole entry) above

Question: Which “Effect on glucose permeability of SR vesicles” value (“Effect on glucose permeability” below) ([1]; 1% CHAPS detergent) does the source give for `C[C@H](CCC(=O)NCCC[N+](C)(C)CCCS(=O)(=O)[O-])[C@H]1CC[C@H]2[C@@H]3[C@H](O)C[C@@H]4C[C@H](O)CC[C@]4(C)[C@H]3C[C@H](O)[C@]12C` [CHAPS] here?
Answer: released a large amount of stored glucose

Question: Which “Effect on [35S]CaM binding to SR vesicles” value (“Effect on [35S]CaM binding” below) [2] does the source give for `CCCCCCCC/C=C\CCCCCCCC(=O)OCC(O)COP(=O)(O)O` (centres unmarked) [LPA, oleoyl-lysophosphatidic acid] here?
Answer: ineffective

Question: What about the “Effect on glucose permeability” value ([1]; 50 μM lysophospholipid) of the same molecule?
Answer: do not disrupt the permeability barrier

Question: What about the “Ca2+ release from brain microsomes” value [3] of the same molecule?
Answer: released a large amount of Ca^2+

Question: For `CCCCCCCC/C=C\CCCCCCCC(=O)OC[C@@H](O)COP(=O)([O-])OCC[N+](C)(C)C` [LPC, oleoyl-lysophosphatidylcholine], which “Effect on [35S]CaM binding” value [2] is on record?
Answer: decreased; also recorded: significantly decrease

Question: And the “Effect on glucose permeability” value ([1]; 50 μM lysophospholipid)?
Answer: do not disrupt the permeability barrier

Question: And the “Ca2+ release from brain microsomes” value [3]?
Answer: released a large amount of Ca^2+

Question: And the “Effect in peptide binding experiments” value [4]?
Answer: without action

Question: For `CCCCCCCCCCCCC/C=C/[C@@H](O)[C@@H](N)COP(=O)(O)O` [S1P, D-erythro-sphingosine-1-phosphate], which “Effect on [3H]ryanodine binding” value ([5]; absence of CaM) is on record?
Answer: minor inhibitory effect

Question: What about the “Effect on [3H]ryanodine binding” value ([5]; presence of CaM) of the same molecule?
Answer: further decreased

Question: And the “Effect on [35S]CaM binding” value [2]?
Answer: ineffective

Question: What about the “Effect on glucose permeability” value ([1]; 50 μM lysophospholipid) of the same molecule?
Answer: do not disrupt the permeability barrier

Question: Which results are given for `CCCCCCCCCCCCC/C=C/[C@@H](O)[C@@H](N)COP(=O)(O)OCC[N+](C)(C)C` [SPC, D-erythro-sphingosylphosphorylcholine]?
Answer: Ac1 (purified RyR1; 22 μM Ca2+): 0.994 ± 0.003; Ac2 (purified RyR1; 22 μM Ca2+): 0.006 ± 0.003; Ao1 (purified RyR1; 22 μM Ca2+): 0.81 ± 0.18; Ao2 (purified RyR1; 22 μM Ca2+): 0.19 ± 0.18; Po (purified RyR1; 22 μM Ca2+): 0.24 ± 0.10; τc1 (purified RyR1; 22 μM Ca2+): 1.07 ± 0.68 ms; τc2 (lifetime of the second closed state) (purified RyR1; 22 μM Ca2+): 452 ± 140 ms; τo1 (purified RyR1; 22 μM Ca2+): 0.24 ± 0.19 ms; τo2 (purified RyR1; 22 μM Ca2+): 5.09 ± 3.32 ms; Ac1 (purified RyR1; 22 μM Ca2+ and 100 nM CaM): 0.96 ±0.03; Ac2 (purified RyR1; 22 μM Ca2+ and 100 nM CaM): 0.04 ± 0.03; Ao1 (purified RyR1; 22 μM Ca2+ and 100 nM CaM): 0.94 ± 0.05; Ao2 (purified RyR1; 22 μM Ca2+ and 100 nM CaM): 0.06 ± 0.05; Po (purified RyR1; 22 μM Ca2+ and 100 nM CaM): 0.18 ± 0.09; τc1 (purified RyR1; 22 μM Ca2+ and 100 nM CaM): 2.81 ± 1.66 ms; τc2 (lifetime of the second closed state) (purified RyR1; 22 μM Ca2+ and 100 nM CaM): 619 ± 242 ms; τo1 (purified RyR1; 22 μM Ca2+ and 100 nM CaM): 0.16 ± 0.12 ms; τo2 (purified RyR1; 22 μM Ca2+ and 100 nM CaM): 3.12 ± 2.10 ms; No. of events (purified RyR1; 22 μM Ca2+ and 100 nM CaM): 10,392 ±2633; No. of events (purified RyR1; 22 μM Ca2+): 9767 ± 1884; Single channel open probability (Po), representative recording (purified RyR1; 100 nM CaM, control Po 0.15): 0.05; Single channel open probability (Po), representative recording (purified RyR1; absence of CaM, control Po 0.51): 0.16; Hill-slope of [3H]ryanodine binding dose-response ([5]; absence of CaM, oxidizing conditions (5 mM GSSG)): −2.9 ± 0.2; Hill-slope of [3H]ryanodine binding dose-response ([5]; absence of CaM, reducing conditions (5 mM GSH)): −1.7 ± 0.04; Effect on [3H]ryanodine binding ([5]; presence of CaM): did not significantly alter; Hill-slope of [35S]CaM displacement [2]: 2.3 ± 0.7; Effect on [35S]CaM binding to SR vesicles [2]: significantly decrease; Effect on glucose permeability of SR vesicles ([1]; 50 μM lysophospholipid): do not disrupt the permeability barrier; Ca2+ release from brain microsomes [3]: released a large amount of Ca^2+; IC50 ([4]; read-out: IC50 in peptide binding assays): 19.4 ± 1.4 µM

Question: With `Cn1c(=O)c2c(ncn2C)n(C)c1=O` [caffeine] as the molecule, how does the “Ca2+ release from brain microsomes” value ([6]; 5 mM caffeine) read?
Answer: only had minor effects

Question: For `CC(C)[C@@]1(O)[C@@H](OC(=O)c2ccc[nH]2)[C@@]2(O)[C@@]3(C)C[C@]4(O)O[C@@]5([C@H](O)[C@@H](C)CC[C@]35O)[C@@]2(O)[C@@]14C` [ryanodine], which “Ca2+ release from brain microsomes” value ([6]; 1 μM ryanodine) is on record?
Answer: only had minor effects
